In ChEMBL document CHEMBL5223159, “Structural and Functional Characterization of Indane-Core CD4-Mimetic Compounds Substituted with Heterocyclic Amines” (ACS Med Chem Lett, 2023):
Activity calls are given as the source filed them. The rule behind the calls is not given here.

Columns and labels:
Type in all cases: functional, organism-based
[1] = system: Amphotropic murine leukemia virus; experiment: Antiviral activity against A-MLV infected in HEK293T cells coexpressing firefly luciferase gene incubated for 1 hr; settings: HEK-293T
[2] = system: Human immunodeficiency virus 1; experiment: Antiviral activity against HIV-1 JRFL infected in HEK293T cells coexpressing firefly luciferase gene incubated for 1 hr; settings: Human immunodeficiency virus 1, JRFL, HEK-293T
[3] = system: Human immunodeficiency virus 1; experiment: Antiviral activity against HIV-1 JRFL assessed as inhibition of viral growth; settings: Human immunodeficiency virus 1, JRFL
Method in brief: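 IC50 against JRFL measured in triplicate. Where more than one triplicate experiment was run, the value is the mean IC50 with SEM and N triplicates.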

[4] = system: Human immunodeficiency virus 1; experiment: Antiviral activity against HIV-1 CH58TF infected in primary CD4 T cells isolated from PBMC assessed as antibody dependent cellular toxicity (ADCC) by measuring killing of p24+ infected cells at 50 uM FACS-based ADCC assay; settings: T cell
Method in brief: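 CH58TF-infected (48 h) primary CD4 T cells from PBMC served as targets in a FACS-based ADCC assay. Plasma from 3 HIV-1-infected individuals at 1:1000, with 50 μM compound or DMSO vehicle. Read-out is killing of p24+ infected cells. Mean ± SEM.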

[5] = system: Human immunodeficiency virus 1; experiment: Antiviral activity against HIV-1 CH58TF infected in primary CD4 T cells isolated from PBMC assessed as antibody dependent cellular toxicity (ADCC) at 50 uM by cell surface staining based assay
Method in brief: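 Primary CD4 T cells from PBMC infected with HIV-1 CH58TF for 48 h, then surface-stained with 1:1000 HIV+ plasma (n = 3) plus 50 μM compound or DMSO vehicle. Bound IgG detected with Alexa Fluor 647 anti-human IgG secondary by flow cytometry. Mean ± SEM.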

[6] = system: Human immunodeficiency virus 1; experiment: Antiviral activity against HIV-1 JRFL infected in primary CD4 T cells isolated from PBMC assessed as antibody dependent cellular toxicity (ADCC) at 50 uM by cell surface staining based assay
[7] = system: Amphotropic murine leukemia virus; experiment: Antiviral activity against A-MLV assessed as inhibition of viral growth
Method in brief: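 Control virus pseudotyped with amphotropic MLV Env, tested at concentrations up to 100 μM.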

Row | Compound | IC50 [2] [µM] | Activity [4] | Activity [5] | further results
1 | N=C(N)NC[C@H]1Cc2ccccc2[C@@H]1NC(=O)C(=O)Nc1ccc(Cl)c(F)c1 | – | – | – | IC50 [3]: 66.8 µM
2 | N=C(N)NC[C@H]1Cc2cc(CN3CCC[C@H]3CO)ccc2[C@@H]1NC(=O)C(=O)Nc1ccc(Cl)c(F)c1 | 13.5 | Active | Active | –
3 | N#CC1CCN(Cc2ccc3c(c2)C[C@H](CNC(=N)N)[C@H]3NC(=O)C(=O)Nc2ccc(Cl)c(F)c2)CC1 | 60.7 | – | – | –
4 | N=C(N)NC[C@H]1Cc2cc(CN3CCN(c4ccc(F)cc4F)CC3)ccc2[C@@H]1NC(=O)C(=O)Nc1ccc(Cl)c(F)c1 | 50 | – | – | –
5 | N=C(N)NC[C@H]1Cc2cc(CN3CCC[C@H]3C(=O)O)ccc2[C@@H]1NC(=O)C(=O)Nc1ccc(Cl)c(F)c1 | 45.1 | – | – | –
6 | N=C(N)NC[C@H]1Cc2cc(CN3CC[C@@H](O)C3)ccc2[C@@H]1NC(=O)C(=O)Nc1ccc(Cl)c(F)c1 | 10.2 | Active | Active | –
7 | N=C(N)NC[C@H]1Cc2cc(CN3CCC[C@@H]3CO)ccc2[C@@H]1NC(=O)C(=O)Nc1ccc(Cl)c(F)c1 | 11.1 | Active | Active | –
8 | N=C(N)NC[C@H]1Cc2cc(CN3CC[C@@H](N)C3)ccc2[C@@H]1NC(=O)C(=O)Nc1ccc(Cl)c(F)c1 | 14 | – | – | –
9 | N=C(N)NC[C@H]1Cc2cc(CN3CCC[C@H]3C(N)=O)ccc2[C@@H]1NC(=O)C(=O)Nc1ccc(Cl)c(F)c1 | 12 | Active | Active | –
10 | N=C(N)NC[C@H]1Cc2cc(CN3CCC[C@@H]3C(=O)O)ccc2[C@@H]1NC(=O)C(=O)Nc1ccc(Cl)c(F)c1 | 32.4 | – | – | –
11 | CNCc1ccc2c(c1)C[C@H](CNC(=N)N)[C@H]2NC(=O)C(=O)Nc1ccc(Cl)c(F)c1 | – | – | – | IC50 [7]: > 100 µM; IC50 [3]: 9.6 µM
12 | N=C(N)NC[C@H]1Cc2cc(CN3CCC(C(N)=O)CC3)ccc2[C@@H]1NC(=O)C(=O)Nc1ccc(Cl)c(F)c1 | 33 | – | – | –
13 | N=C(N)NC[C@H]1Cc2cc(CN3CCC[C@H](C(=O)O)C3)ccc2[C@@H]1NC(=O)C(=O)Nc1ccc(Cl)c(F)c1 | 60 | – | – | –

More lines, in order of falling IC50 [2], values ahead:

Row | IC50 [2] [µM] | Compound | Activity [4] | Activity [5] | further results
14 | 10.1 | N=C(N)NC[C@H]1Cc2cc(CN3CC[C@H](N)C3)ccc2[C@@H]1NC(=O)C(=O)Nc1ccc(Cl)c(F)c1 | – | – | –
15 | 9.2 | N=C(N)NC[C@H]1Cc2cc(CN3CC[C@H](O)C3)ccc2[C@@H]1NC(=O)C(=O)Nc1ccc(Cl)c(F)c1 | Active | Active | –
16 | 7.5 | N=C(N)NC[C@H]1Cc2cc(CN[C@H]3CNC[C@@H]3O)ccc2[C@@H]1NC(=O)C(=O)Nc1ccc(Cl)c(F)c1 | Active | Active | –
17 | 6.4 | COC(=O)[C@@H]1C[C@@H](O)CN1Cc1ccc2c(c1)C[C@H](CNC(=N)N)[C@H]2NC(=O)C(=O)Nc1ccc(Cl)c(F)c1 | inactive | Active | Activity [6]: inactive
18 | 5.5 | N=C(N)NC[C@H]1Cc2cc(CN3CCCCC3)ccc2[C@@H]1NC(=O)C(=O)Nc1ccc(Cl)c(F)c1 | – | – | IC50 [1]: > 100 µM
19 | 4 | N=C(N)NC[C@H]1Cc2cc(CN3CCNCC3)ccc2[C@@H]1NC(=O)C(=O)Nc1ccc(Cl)c(F)c1 | Active | Active | IC50 [1]: > 100 µM
20 | 4 | N=C(N)NC[C@H]1Cc2cc(CN3CCCC3)ccc2[C@@H]1NC(=O)C(=O)Nc1ccc(Cl)c(F)c1 | Active | Active | IC50 [1]: > 100 µM
